This note sets out measurements from the array DNA melting data of Ke et al. (doi:10.1101/2024.01.08.574731).

A short description of series [1]: folding enthalpy; higher = less favourable; fluorescence melt of hairpins on a sequencing array, two-state fit. The note with it: sodium 0.088 M. Summed up: (§1)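 To match UV melts, fitted temperatures were raised by 9.35 °C. These fits were bootstrapped two-state models that gave melting temperature and folding enthalpy, combined by inverse variance over four replicates. The input was normalised Cy3 fluorescence of library hairpins with annealed Cy3 and quencher oligos on a sequenced MiSeq flow cell, imaged in 50 mM Na-HEPES pH 8.0, 25 mM NaCl in 2.5 °C steps up to 60 °C.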

Series [2] can be described thus: melting temperature; fluorescence melt of hairpins on a sequencing array, two-state fit, raised by 9.35 °C to match UV melts. The conditions noted are these: sodium 0.088 M. Summed up: as §1

As to GCCAGCGAAAGCTTTGGC ((((((....)))..))), the folding enthalpy in series [1] is -23.8 kcal/mol. Further, the Tm in series [2] was 51.4 °C.

GATCATACATATGATC ((((((....)))))): the folding enthalpy in series [1] is -40.7 kcal/mol. For the same sequence, the Tm in series [2] amounted to 47.7 °C.

With GCCTCAGGAAACTAAGGC ((((.((....)).)))), the folding enthalpy in series [1] is -27.7 kcal/mol. In series [2], the Tm was 37.6 °C.

Turning to GATCTTAGCAAAGATC ((((((....)))))), the folding enthalpy in series [1] was -30.9 kcal/mol. Moreover, in series [2], the Tm was 42.4 °C.

In the case of GATCTGGGTCCAGATC ((((((....)))))), in series [1], the folding enthalpy was -42.5 kcal/mol. Also, in series [2], the Tm worked out at 52.7 °C.

GCGGGAAGCCGC ((((....)))): the folding enthalpy in series [1] is -18.4 kcal/mol. In addition, in series [2], the Tm was 61.6 °C.

For GCTAACCGAAAGGTAAGC (((.(((....))).))), the folding enthalpy in series [1] was -30.8 kcal/mol. Besides, the Tm in series [2] came out at 52.1 °C.

Turning to GGGATCGAAAGATGGCCC ((((((....)))..))), the folding enthalpy in series [1] was -13.8 kcal/mol. Moreover, the Tm in series [2] came out at 33.5 °C.

GATCCATAATGGATC ((((((...)))))): the folding enthalpy in series [1] is -34.8 kcal/mol. Further, the Tm in series [2] was found to be 49.6 °C.

With GCCGGCGAAAGCCAAGGC ((((((....)))..))), the folding enthalpy in series [1] is -22.8 kcal/mol. Further, the Tm in series [2] was found to be 65.3 °C.

As for GCCTTAGGAAACTGAGGC ((((.((....)).)))), the folding enthalpy in series [1] was -41.7 kcal/mol. Moreover, in series [2], the Tm was 49 °C.

Take GTCGGCGAAAGCCGTGAC ((((((....)))..))): the folding enthalpy in series [1] was -8.14 kcal/mol. The Tm in series [2] was 41.1 °C.

As for GGCACAGGAAACTACGCC (((..((....))..))), the folding enthalpy in series [1] is -29.9 kcal/mol. In addition, the Tm in series [2] stood at 39.8 °C.

Regarding GAAGTTGGAAACAGCTTC ((((.((....)).)))), the folding enthalpy in series [1] is -38.7 kcal/mol. In addition, the Tm in series [2] turned out to be 44.4 °C.

Turning to GATCCCGGAAACGGAATC (((.(((....))).))), the folding enthalpy in series [1] was -24.7 kcal/mol. Further, in series [2], the Tm is 40.1 °C.

GTGCCCGAAAGGGCTCAC ((((((....)))..))): the folding enthalpy in series [1] was -7.4 kcal/mol. In series [2], the Tm amounted to 45.5 °C.

As for GATCTCGGGCGAGATC ((((((....)))))), the folding enthalpy in series [1] is -30.4 kcal/mol. Further, in series [2], the Tm is 55.2 °C.

Regarding GGTGGAGGAAACTTCACC ((((.((....)).)))), the folding enthalpy in series [1] was -33.4 kcal/mol. In series [2], the Tm was 50.1 °C.

GATCGACCGTTCGATC ((((((....)))))): the folding enthalpy in series [1] was -46 kcal/mol. In series [2], the Tm was 50.7 °C.

In the case of GGGAAGCGAAAGCTCCC (((.(((....)))))), the folding enthalpy in series [1] was -38.7 kcal/mol. Further, the Tm in series [2] came to 59.7 °C.

With GGTGTCGGAAACGATGCC ((..(((....)))..)), the folding enthalpy in series [1] is -26.7 kcal/mol. The Tm in series [2] was found to be 49.4 °C.

For the sequence GATCGAGCTTTCGATC ((((((....)))))), the folding enthalpy in series [1] was -35.1 kcal/mol. Moreover, the Tm in series [2] was found to be 52.6 °C.

Turning to GATCCCATCTGGGATC ((((((....)))))), the folding enthalpy in series [1] is -36.2 kcal/mol. The Tm in series [2] was 62.6 °C.

On to CGCACGGAAACGTGAGCG ((((((....)))..))), for which, in series [1], the folding enthalpy was -14.8 kcal/mol. The Tm in series [2] is 50.5 °C.

For GGGCTCGGAAACGGGCTC (.((.((....)).)).), the folding enthalpy in series [1] is -20.2 kcal/mol. The Tm in series [2] was determined as 49.6 °C.

Regarding GGGCTGCGAAAGCACCCC (((.(((....))).))), in series [1], the folding enthalpy is -18.2 kcal/mol. Moreover, the Tm in series [2] is 57.3 °C.

As to GATCCGAGCGCGGATC ((((((....)))))), the folding enthalpy in series [1] was -42.4 kcal/mol. The Tm in series [2] is 58.8 °C.

As to GATCAGATATCTGATC ((((((....)))))), the folding enthalpy in series [1] is -47.9 kcal/mol. Moreover, the Tm in series [2] was found to be 50.3 °C.

With GGCGATGGAAACGTCGCC (((((.(....).))))), the folding enthalpy in series [1] was -48.7 kcal/mol. Further, the Tm in series [2] is 64.6 °C.

Consider GATGTGAAAACATC (((((....))))), for which the folding enthalpy in series [1] was -28.4 kcal/mol. Also, the Tm in series [2] was determined as 49 °C.

As for GGTCTGCCGAAAGGCACC (((..(((....)))))), in series [1], the folding enthalpy was -6.75 kcal/mol. Also, in series [2], the Tm was 28.8 °C.

On to GTTAACGAAAGTTATAAC ((((((....)))..))), for which the folding enthalpy in series [1] was -13.3 kcal/mol. Besides, in series [2], the Tm was determined as 26.4 °C.

GACTCTACGAAAGTAGTC (((..(((....)))))): the folding enthalpy in series [1] is -10.9 kcal/mol. Also, in series [2], the Tm came to 30.1 °C.

On to GCAGATGAAAATCTGC ((((((....)))))), for which the folding enthalpy in series [1] is -39 kcal/mol. Moreover, the Tm in series [2] was 59.9 °C.

As to GCTGGTGCGAAAGCAAGC (((..(((....)))))), the folding enthalpy in series [1] is -14.5 kcal/mol. Moreover, the Tm in series [2] amounted to 43 °C.

With GTAAGTCGAAAGACGTAC (((.(((....))).))), in series [1], the folding enthalpy was -15.2 kcal/mol. In addition, the Tm in series [2] is 47.1 °C.

As for ATAGCGAAAGCTAT (((((....))))), in series [1], the folding enthalpy is -15.9 kcal/mol. The Tm in series [2] was 54 °C.
